In one assay the target is K681R-PFKL (Homo sapiens, UniProt P17858, K681R). The assay can be described thus: enzyme-coupled F6P phosphorylation assay, K681R-PFKL. Type of assay: biochemical. The following applies: read-out: IC50, inhibition of PFKL activity.
In assay [1] the target is T1, WT-PFKP (Homo sapiens, UniProt Q01813).
T1 sequence (Q01813 1-784): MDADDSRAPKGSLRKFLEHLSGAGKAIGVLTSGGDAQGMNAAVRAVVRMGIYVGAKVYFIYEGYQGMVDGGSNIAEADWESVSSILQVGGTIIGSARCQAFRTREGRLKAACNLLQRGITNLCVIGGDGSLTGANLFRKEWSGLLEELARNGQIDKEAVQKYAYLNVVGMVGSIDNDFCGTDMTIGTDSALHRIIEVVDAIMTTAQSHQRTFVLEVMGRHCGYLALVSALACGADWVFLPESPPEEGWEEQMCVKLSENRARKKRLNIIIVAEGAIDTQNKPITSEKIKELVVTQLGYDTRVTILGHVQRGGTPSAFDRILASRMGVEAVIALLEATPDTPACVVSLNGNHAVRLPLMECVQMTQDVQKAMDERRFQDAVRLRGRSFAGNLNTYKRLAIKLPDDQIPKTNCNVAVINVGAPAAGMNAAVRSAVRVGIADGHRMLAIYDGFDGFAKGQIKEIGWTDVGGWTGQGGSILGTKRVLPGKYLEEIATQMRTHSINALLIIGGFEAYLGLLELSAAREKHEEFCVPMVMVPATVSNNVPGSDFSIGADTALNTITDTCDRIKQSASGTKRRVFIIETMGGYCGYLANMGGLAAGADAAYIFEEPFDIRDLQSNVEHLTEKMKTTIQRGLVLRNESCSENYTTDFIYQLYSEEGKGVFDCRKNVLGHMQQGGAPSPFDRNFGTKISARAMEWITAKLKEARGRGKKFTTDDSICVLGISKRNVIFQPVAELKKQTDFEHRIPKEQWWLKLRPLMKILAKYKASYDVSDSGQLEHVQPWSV
The assay is classed as binding.

The target of another assay is T2, ABHD12 (Homo sapiens, UniProt Q8N2K0).
T2 sequence (Q8N2K0 1-398): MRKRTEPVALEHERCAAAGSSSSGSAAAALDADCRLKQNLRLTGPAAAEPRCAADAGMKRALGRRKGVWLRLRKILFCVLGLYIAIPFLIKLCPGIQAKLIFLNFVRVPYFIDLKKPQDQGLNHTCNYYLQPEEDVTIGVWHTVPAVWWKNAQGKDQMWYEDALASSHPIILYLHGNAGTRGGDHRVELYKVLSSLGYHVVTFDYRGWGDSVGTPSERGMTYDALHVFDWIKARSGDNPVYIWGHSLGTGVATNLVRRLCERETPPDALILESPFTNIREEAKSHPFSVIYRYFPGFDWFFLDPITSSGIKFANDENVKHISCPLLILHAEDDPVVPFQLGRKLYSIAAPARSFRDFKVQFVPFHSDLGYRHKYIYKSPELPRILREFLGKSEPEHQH
The assay can be described thus: TMT18plex lysine ligandability profiling, ABHD12. Type of assay: binding. As to conditions: both MDA-MB-231 and MDA-MB-436 cell lines. A digest of the protocol: (§1)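 Live MDA-MB-231 or MDA-MB-436 breast cancer cells were exposed to the test compound (100 µM, 8 h) or DMSO vehicle. Lysates (soluble and insoluble fractions) were chased with a desthiobiotin-tagged lysine-specific STP ester probe, trypsin-digested, streptavidin-enriched and quantified by TMTpro-18plex. Lysines had to be quantified in all biological triplicates and TMT channels. A lysine counted as liganded at ≥60% loss of probe enrichment relative to DMSO.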

A further assay deals with WT-PFKL (Homo sapiens, UniProt P17858). The assay can be described thus: enzyme-coupled F6P phosphorylation assay, WT-PFKL in HEK293T cell lysates. The assay is classed as biochemical. The following applies: read-out: apparent IC50, inhibition of PFKL activity.
WT-PFKL, sequence (P17858 whole entry): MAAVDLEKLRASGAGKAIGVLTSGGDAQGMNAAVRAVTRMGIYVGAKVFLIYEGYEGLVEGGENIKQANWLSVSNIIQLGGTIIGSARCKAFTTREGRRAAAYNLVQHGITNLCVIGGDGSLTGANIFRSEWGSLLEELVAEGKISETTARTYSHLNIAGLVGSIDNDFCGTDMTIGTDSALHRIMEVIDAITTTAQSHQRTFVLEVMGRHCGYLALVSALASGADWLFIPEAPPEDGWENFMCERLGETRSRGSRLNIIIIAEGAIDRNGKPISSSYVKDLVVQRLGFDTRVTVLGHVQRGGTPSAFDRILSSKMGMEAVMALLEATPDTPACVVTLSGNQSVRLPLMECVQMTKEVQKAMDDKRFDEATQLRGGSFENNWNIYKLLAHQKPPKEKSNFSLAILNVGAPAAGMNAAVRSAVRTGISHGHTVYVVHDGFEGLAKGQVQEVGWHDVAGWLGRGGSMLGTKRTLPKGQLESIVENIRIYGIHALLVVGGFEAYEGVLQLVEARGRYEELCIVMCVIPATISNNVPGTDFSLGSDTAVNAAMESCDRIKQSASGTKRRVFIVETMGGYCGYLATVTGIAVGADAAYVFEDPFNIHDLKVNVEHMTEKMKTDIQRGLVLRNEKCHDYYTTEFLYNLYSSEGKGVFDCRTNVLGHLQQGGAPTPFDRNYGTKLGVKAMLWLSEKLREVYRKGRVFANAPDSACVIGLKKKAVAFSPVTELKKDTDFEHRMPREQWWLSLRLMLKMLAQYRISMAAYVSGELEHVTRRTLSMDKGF
For the next assay, the target named is PFKP (Homo sapiens, UniProt Q01813). The experiment in a line: TMT18plex lysine ligandability profiling, PFKP. The assay is classed as binding. The following applies: 100 μM, 8 h, breast cancer cells. A digest of the protocol: as §1
A further assay has as its target PFKL (Homo sapiens, UniProt P17858). The assay can be described thus: TMT18plex lysine ligandability profiling, PFKL. The assay is classed as binding. The following applies: 100 μM, 8 h, breast cancer cells.
Another assay addresses K677R/K681R/K315R-PFKL (Homo sapiens, UniProt P17858, K315R/K677R/K681R). The experiment in a line: enzyme-coupled F6P phosphorylation assay, K677R/K681R/K315R-PFKL triple mutant. Type of assay: biochemical. As to conditions: read-out: IC50, inhibition of PFKL activity.
The target of another assay is K677R-PFKL (Homo sapiens, UniProt P17858, K677R). The experiment in a line: enzyme-coupled F6P phosphorylation assay, K677R-PFKL. The assay is classed as biochemical. As to conditions: read-out: IC50, inhibition of PFKL activity.
K677R-PFKL, sequence (P17858 whole entry K677R): as the sequence (P17858 whole entry) above, with K677R counted along it
The target of the next assay is K677R/K681R-PFKL (Homo sapiens, UniProt P17858, K677R/K681R). The assay can be described thus: enzyme-coupled F6P phosphorylation assay, K677R/K681R-PFKL double mutant. The assay is classed as biochemical. As to conditions: read-out: IC50, inhibition of PFKL activity.
K677R/K681R-PFKL, sequence (P17858 whole entry K677R/K681R): as the sequence (P17858 whole entry) above, with K677R, K681R counted along it
In assay [2] the target is T1, WT-PFKP. The assay can be described thus: F6P phosphorylation assay, WT-PFKP in HEK293T cell lysates. The assay is classed as biochemical. As to conditions: read-out: IC50, inhibition of PFKP activity.
For another assay, the system named is MDA-MB-231 cells. The assay can be described thus: untargeted lipidomics profiling of treated cells. The assay is classed as cell-based, human. The following applies: 100 μM, 8 h.
A further assay deals with T3, WT-ABHD12 (Homo sapiens, UniProt Q8N2K0).
T3 sequence (Q8N2K0 1-398): T2 sequence (Q8N2K0 1-398)
The assay can be described thus: LC/MS-based LPS hydrolysis assay, WT-ABHD12 in HEK293T cell lysates. The following applies: read-out: apparent IC50, inhibition of LPS hydrolysis activity; WT-ABHD12. The assay is classed as biochemical. Summed up: (§2)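 Recombinant ABHD12 (WT, S246A and K373 mutants) was expressed in HEK293T cells and used as cell lysate. Lysate was preincubated with the test compound (single-point 100 µM, or a dose series; 1 h, 37 °C), then given 17:1 LPS substrate (100 µM, 20 min, 37 °C).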

A further assay deals with nucleostemin (GNL3) (Homo sapiens, UniProt Q9BVP2). The experiment in a line: TMT18plex lysine ligandability profiling, GNL3. Type of assay: binding. As to conditions: 100 μM, 8 h, breast cancer cells. A digest of the protocol: as §1
nucleostemin (GNL3), sequence (Q9BVP2 whole entry): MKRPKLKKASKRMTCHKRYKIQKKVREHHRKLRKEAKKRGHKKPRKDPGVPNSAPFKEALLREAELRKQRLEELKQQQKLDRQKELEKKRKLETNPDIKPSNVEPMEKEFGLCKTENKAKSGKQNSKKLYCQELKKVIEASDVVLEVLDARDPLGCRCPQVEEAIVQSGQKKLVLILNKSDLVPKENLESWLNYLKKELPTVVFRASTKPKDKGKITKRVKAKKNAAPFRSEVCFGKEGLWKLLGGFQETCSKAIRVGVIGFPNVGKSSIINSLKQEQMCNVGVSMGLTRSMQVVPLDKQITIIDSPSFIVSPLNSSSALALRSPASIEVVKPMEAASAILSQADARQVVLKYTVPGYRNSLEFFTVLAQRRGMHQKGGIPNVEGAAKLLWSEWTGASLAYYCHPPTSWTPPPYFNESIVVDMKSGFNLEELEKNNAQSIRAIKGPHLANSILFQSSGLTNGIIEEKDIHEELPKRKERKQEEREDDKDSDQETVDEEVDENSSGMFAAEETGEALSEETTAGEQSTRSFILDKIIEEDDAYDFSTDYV
The target in assay [3] is kynurenine-oxoglutarate transaminase 3 (KYAT3) (Homo sapiens, UniProt Q6YP21). The experiment in a line: TMT18plex lysine ligandability profiling, KYAT3. Type of assay: binding. The following applies: 100 μM, 8 h, breast cancer cells. A digest of the protocol: as §1
kynurenine-oxoglutarate transaminase 3 (KYAT3), sequence (Q6YP21 whole entry): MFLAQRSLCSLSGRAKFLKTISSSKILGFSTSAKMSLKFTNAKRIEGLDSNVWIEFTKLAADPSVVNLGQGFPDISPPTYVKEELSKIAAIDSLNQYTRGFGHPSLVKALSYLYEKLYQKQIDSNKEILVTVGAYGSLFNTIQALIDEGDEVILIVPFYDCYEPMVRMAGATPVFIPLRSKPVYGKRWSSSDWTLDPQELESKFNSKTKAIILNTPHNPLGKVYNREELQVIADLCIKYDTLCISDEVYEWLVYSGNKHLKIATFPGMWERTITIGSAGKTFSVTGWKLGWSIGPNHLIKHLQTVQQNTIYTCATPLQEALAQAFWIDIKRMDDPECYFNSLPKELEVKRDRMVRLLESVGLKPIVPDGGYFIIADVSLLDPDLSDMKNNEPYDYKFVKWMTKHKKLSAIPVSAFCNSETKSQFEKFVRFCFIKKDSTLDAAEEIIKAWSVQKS
The target in a further assay is K373R-ABHD12 (Homo sapiens, UniProt Q8N2K0, K373R). The assay can be described thus: LC/MS-based LPS hydrolysis assay, K373R-ABHD12 in HEK293T cell lysates. The following applies: read-out: IC50, inhibition of LPS hydrolysis activity; K373R-ABHD12 mutant. The assay is classed as biochemical. Summed up: as §2
K373R-ABHD12, sequence (Q8N2K0 whole entry K373R): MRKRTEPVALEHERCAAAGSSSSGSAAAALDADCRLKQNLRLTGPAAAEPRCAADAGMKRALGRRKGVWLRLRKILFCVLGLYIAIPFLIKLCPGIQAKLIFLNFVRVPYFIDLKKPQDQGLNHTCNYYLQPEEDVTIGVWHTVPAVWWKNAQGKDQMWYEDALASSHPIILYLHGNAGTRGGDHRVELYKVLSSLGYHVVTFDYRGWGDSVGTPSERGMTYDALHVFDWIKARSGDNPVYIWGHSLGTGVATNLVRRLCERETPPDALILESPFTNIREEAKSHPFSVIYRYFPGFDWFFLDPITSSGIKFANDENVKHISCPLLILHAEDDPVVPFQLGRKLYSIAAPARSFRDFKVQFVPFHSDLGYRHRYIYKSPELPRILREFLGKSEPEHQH
Another assay has as its target K688R-PFKP (Homo sapiens, UniProt Q01813, K688R). The experiment in a line: F6P phosphorylation assay, K688R-PFKP in HEK293T cell lysates. The assay is classed as biochemical. As to conditions: read-out: IC50, inhibition of PFKP activity; K688R-PFKP variant.

Where two headings read alike, the source gives them in different places. Bounds are passed on as bounds.

PFKL, sequence (P17858 whole entry): as the sequence (P17858 whole entry) above
K681R-PFKL, sequence (P17858 whole entry K681R): as the sequence (P17858 whole entry) above, with K681R counted along it
K677R/K681R/K315R-PFKL, sequence (P17858 whole entry K315R/K677R/K681R): as the sequence (P17858 whole entry) above, with K315R, K677R, K681R counted along it
K688R-PFKP, sequence (Q01813 whole entry K688R): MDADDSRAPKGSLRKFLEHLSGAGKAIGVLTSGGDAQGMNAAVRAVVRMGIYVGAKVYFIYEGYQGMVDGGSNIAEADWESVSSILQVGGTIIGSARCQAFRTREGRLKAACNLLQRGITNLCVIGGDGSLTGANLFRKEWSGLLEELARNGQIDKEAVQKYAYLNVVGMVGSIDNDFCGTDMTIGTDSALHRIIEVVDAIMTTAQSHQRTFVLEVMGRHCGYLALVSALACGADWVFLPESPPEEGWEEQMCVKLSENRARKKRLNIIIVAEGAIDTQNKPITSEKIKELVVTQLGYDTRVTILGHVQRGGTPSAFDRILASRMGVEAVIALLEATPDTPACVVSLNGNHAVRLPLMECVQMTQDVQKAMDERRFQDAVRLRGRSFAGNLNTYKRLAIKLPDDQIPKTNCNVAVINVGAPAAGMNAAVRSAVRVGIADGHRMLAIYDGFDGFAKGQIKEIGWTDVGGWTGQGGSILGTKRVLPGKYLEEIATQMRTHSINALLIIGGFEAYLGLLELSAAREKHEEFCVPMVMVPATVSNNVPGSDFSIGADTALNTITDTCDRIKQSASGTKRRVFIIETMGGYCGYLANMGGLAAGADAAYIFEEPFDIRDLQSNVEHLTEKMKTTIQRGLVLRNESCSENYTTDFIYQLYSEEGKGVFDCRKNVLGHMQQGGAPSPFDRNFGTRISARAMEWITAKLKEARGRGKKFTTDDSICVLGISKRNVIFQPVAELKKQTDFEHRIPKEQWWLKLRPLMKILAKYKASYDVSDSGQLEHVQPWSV

Turning to `CC1(C)[C@@H]2C[C@H]3[C@H](c4ccccc4)c4c(O)c(C=O)c(O)c(C=O)c4O[C@@]3(C)[C@H]1C2` [(−)-guadial B], the IC50 (in general, the concentration needed to halve the response being measured) was 7 µM at K681R-PFKL; 13.8 µM at WT-PFKP [1] (read-out: apparent IC50, blockade of P1 probe labeling, WT-PFKP); 4.6 µM on WT-PFKL; > 100 µM on K677R/K681R/K315R-PFKL; 8.6 µM at K677R-PFKL; 78.5 µM at K677R/K681R-PFKL. Moreover, the IC50 at WT-PFKP [2] was 3.8 µM; on WT-ABHD12, 18.1 µM; at K373R-ABHD12 it was > 100 µM; at K688R-PFKP, > 100 µM. Moreover, on WT-PFKP [1] (P1 probe labeling blockade), the “fold reduction in potency versus enantiomer (+)-guadial B” value was ~10 fold. Besides, the “ligandability of K373 in ABHD12” value at ABHD12 is 66%. For the same compound, the “ligandability of K688 in PFKP” value at PFKP is listed as 60%. In addition, the “ligandability of K677 in PFKL” value on PFKL came out at 65%. Further, at PFKL, the “ligandability of K681 in PFKL” value stood at 60%. Further, the “levels of monoacylglycerophosphoserine LPS(18:0)” value in the assay with MDA-MB-231 cells is on record as “significantly elevated levels”. For the same compound, the “levels of stearic acid FA(18:0)” value in the assay on MDA-MB-231 cells is “concurrent reduction”. Also, on nucleostemin (GNL3), the “ligandability of K20 in GNL3” value is recorded as 74%. In [3], the “ligandability of K330 in KYAT3” value came out at 28%.

Source of the values: publication PMC11000255 (Journal of the American Chemical Society, 2024).
